Experimental data published in ChEMBL document CHEMBL4038306, “Development of an Aryloxazole Class of Hepatitis C Virus Inhibitors Targeting the Entry Stage of the Viral Replication Cycle” (J Med Chem, 2017).
Values after ≈ are worked out from the molar mass of the structure shown.

How the values were obtained:
[1] = Permeability of the compound by PAMPA; format: physicochemical; conditions: for Papp: read-out: permeability
Outline: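 Passive diffusion measured by stirred double-sink PAMPA; permeability expressed in 10⁻⁶ cm/s.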

[2] = Kinetic solubility of the compound in pH 7.4 phosphate buffer; format: physicochemical; conditions: read-out: Kinetic_solubility

Row | Papp [1] [×10⁻⁶ cm/s] | solubility kinetic [2] [µg/mL] | permeability [1] [×10⁻⁶ cm/s] | SMILES
1 | 432 | > 65 |  | Cc1ccccc1-c1nc(CN2CCC(C(=O)NCCCN3CCOCC3)CC2)c(C)o1
2 | 34.5 | > 65 |  | Cc1ccccc1-c1nc(CN2CCC(C(=O)NCCCN3CCCCC3)CC2)c(C)o1
3 | 425 | > 67 |  | Cc1ccccc1-c1nc(CN2CCC(C(=O)NCCCN3CCC(C)CC3)CC2)c(C)o1
4 | 14 | > 67 |  | Cc1ccccc1-c1nc(CN2CCC(C(=O)N3CCN(CCN(C)C)CC3)CC2)c(C)o1
5 | < 1 | 62.4 (≈ 102 µM) |  | Cc1oc(-c2c(Br)cccc2Br)nc1CN1CCC(C(=O)NCCCN2C[C@H](C)C[C@H](C)C2)CC1
6 | 245 | > 83 |  | COc1cccc(Br)c1-c1nc(CN2CCC(C(=O)NCCCN3C[C@H](C)C[C@H](C)C3)CC2)c(C)o1
7 |  | > 74 |  | COc1cccc(F)c1-c1nc(CN2CCC(C(=O)NCCCN3C[C@H](C)C[C@H](C)C3)CC2)c(C)o1
8 | 234 | > 72 |  | Cc1cccc(F)c1-c1nc(CN2CCC(C(=O)NCCCN3C[C@H](C)C[C@H](C)C3)CC2)c(C)o1
9 | 196 | > 74 |  | Cc1cccc(Cl)c1-c1nc(CN2CCC(C(=O)NCCCN3C[C@H](C)C[C@H](C)C3)CC2)c(C)o1
10 | 331 | > 71 |  | Cc1ccccc1-c1nc(CN2CCC(C(=O)NCCCN3CC4CCCC(C4)C3)CC2)c(C)o1
11 | 55.4 | > 69 |  | Cc1ccccc1-c1nc(CN2CCC(C(=O)NCCCN3[C@H](C)CCC[C@@H]3C)CC2)c(C)o1
12 | 106 | 55.9 (≈ 116 µM) |  | CCc1ccccc1-c1nc(CN2CCC(C(=O)NCCCN3C[C@H](C)C[C@H](C)C3)CC2)c(C)o1
13 | 864 | > 71 |  | Cc1cc(C)cc(-c2nc(CN3CCC(C(=O)NCCCN4C[C@H](C)C[C@H](C)C4)CC3)c(C)o2)c1
14 | > 1400 |  |  | Cc1ccccc1-c1nc(CN2CCC(C(=O)NCCCN3CC(C)(C)CC(C)(C)C3)CC2)c(C)o1
15 | 51 | > 76 |  | COc1cccc(Cl)c1-c1nc(CN2CCC(C(=O)NCCCN3C[C@H](C)C[C@H](C)C3)CC2)c(C)o1
16 | 352 | > 72 |  | Cc1oc(-c2ccccc2Cl)nc1CN1CCC(C(=O)NCCCN2C[C@H](C)C[C@H](C)C2)CC1
17 | 279 | > 69 |  | Cc1cccc(-c2nc(CN3CCC(C(=O)NCCCN4C[C@H](C)C[C@H](C)C4)CC3)c(C)o2)c1
18 | < 3.2 | > 71 |  | Cc1ccccc1-c1nc(CN2CCC(C(=O)N3CCN(C4CCN(C)CC4)CC3)CC2)c(C)o1
19 | 547 | > 76 |  | Cc1ccc2ccccc2c1-c1nc(CN2CCC(C(=O)NCCCN3C[C@H](C)C[C@H](C)C3)CC2)c(C)o1
20 |  | 65.1 (≈ 117 µM) |  | Cc1oc(-c2c(Cl)cccc2C(F)(F)F)nc1CN1CCC(C(=O)NCCCN2C[C@H](C)C[C@H](C)C2)CC1
21 |  |  | 1267 | CC[C@@H]1C[C@H](CC)CN(CCCNC(=O)C2CCN(Cc3nc(-c4ccccc4C)oc3C)CC2)C1
22 |  | > 74 |  | Cc1oc(-c2cccc3ccccc23)nc1CN1CCC(C(=O)NCCCN2C[C@H](C)C[C@H](C)C2)CC1
23 | 396 | > 71 |  | Cc1ccccc1-c1nc(CN2CCC(C(=O)NCCCN3CCC(C(C)C)CC3)CC2)c(C)o1
24 | 82.4 | > 72 |  | Cc1oc(-c2c(F)cccc2F)nc1CN1CCC(C(=O)NCCCN2C[C@H](C)C[C@H](C)C2)CC1
25 | 615 | > 72 |  | Cc1oc(-c2cccc(Cl)c2)nc1CN1CCC(C(=O)NCCCN2C[C@H](C)C[C@H](C)C2)CC1
26 | 489 | 53.9 (≈ 115 µM) |  | Cc1ccccc1-c1nc(CN2CCC(C(=O)NCCCN3C[C@H](C)C[C@H](C)C3)CC2)c(C)o1
27 | 554 | > 69 |  | Cc1ccccc1-c1nc(CN2CCC(C(=O)NCCCN3C[C@H](C)C[C@@H](C)C3)CC2)c(C)o1 (racemic)
28 |  | > 71 |  | Cc1ccccc1-c1nc(CN2CCC(C(=O)NCCCN3CCCC(C(C)C)C3)CC2)c(C)o1 (racemic)

Further lines, the compound ahead of its results:

Row | SMILES | Papp [1] [×10⁻⁶ cm/s] | solubility kinetic [2] [µg/mL] | permeability [1] [×10⁻⁶ cm/s]
29 | Cc1cc(-c2nc(CN3CCC(C(=O)NCCCN4C[C@H](C)C[C@H](C)C4)CC3)co2)ccc1F | 215 | > 70 | 
30 | Cc1oc(-c2c3ccccc3cc3ccccc23)nc1CN1CCC(C(=O)NCCCN2C[C@H](C)C[C@H](C)C2)CC1 |  | 62.1 (≈ 112 µM) | 
31 | COc1cccc(OC)c1-c1nc(CN2CCC(C(=O)NCCCN3C[C@H](C)C[C@H](C)C3)CC2)c(C)o1 |  | > 76 | 
32 | CC[C@@H]1C[C@H](CC)CN(CCCNC(=O)C2CCN(Cc3nc(-c4c(F)cccc4F)oc3C)CC2)C1 | 130 |  | 
33 | Cc1ccc(-c2nc(CN3CCC(C(=O)NCCCN4C[C@H](C)C[C@H](C)C4)CC3)c(C)o2)cc1C | 219 | > 71 | 
34 | Cc1ccccc1-c1nc(CN2CCC(C(=O)NCCCCN3C[C@H](C)C[C@H](C)C3)CC2)c(C)o1 | 288 | > 71 | 
35 | Cc1cccc(Cl)c1-c1nc(CN2CCC(C(=O)NCCCN3CCC(C)(C)CC3)CC2)c(C)o1 |  | > 74 | 
36 | CCN(CC)CCCCNC(=O)C1CCN(Cc2nc(-c3ccc(OC)c(OC)c3)oc2C)CC1 | 10.4 | > 72 | 
37 | Cc1ccccc1-c1nc(CN2CCC(C(=O)NCCCN3C[C@H](C)C[C@H](C)C3)CC2)c(C)s1 |  | > 71 | 
38 | Cc1ccccc1-c1nc(CN2CCC(C(=O)NCCCN3CCC(C)(C)CC3)CC2)c(C)o1 | 241 | > 69 | 
39 | COc1cccc(C)c1-c1nc(CN2CCC(C(=O)NCCCN3C[C@H](C)C[C@H](C)C3)CC2)c(C)o1 | 198 | > 73 | 
40 | Cc1oc(-c2c(C)c(C)c(C)c(C)c2C)nc1CN1CCC(C(=O)NCCCN2C[C@H](C)C[C@H](C)C2)CC1 | 455 |  | 
41 | Cc1oc(-c2c(Cl)cccc2Br)nc1CN1CCC(C(=O)NCCCN2C[C@H](C)C[C@H](C)C2)CC1 |  | > 83 | 
42 | COc1ccc(-c2nc(CN3CCC(C(=O)NCCCN4C[C@H](C)C[C@H](C)C4)CC3)c(C)o2)cc1OC | 81.9 | > 76 | 
43 | Cc1cccc(C)c1-c1nc(CN2CCC(C(=O)NCCCN3C[C@H](C)C[C@H](C)C3)CC2)c(C)o1 | 254 | 55.9 (≈ 116 µM) | 
44 | Cc1oc(-c2c(Cl)cccc2Cl)nc1CN1CCC(C(=O)NCCCN2C[C@H](C)C[C@H](C)C2)CC1 |  | > 77 | 
45 | Cc1ccc(C)c(-c2nc(CN3CCC(C(=O)NCCCN4C[C@H](C)C[C@H](C)C4)CC3)c(C)o2)c1 |  | 56.1 (≈ 117 µM) | 
46 | CCCN(CCC)CCNC(=O)C1CCN(Cc2nc(-c3ccccc3C)oc2C)CC1 | 913 | > 65 | 
47 | Cc1ccc(-c2nc(CN3CCC(C(=O)NCCCN4C[C@H](C)C[C@H](C)C4)CC3)c(C)o2)c(C)c1 | 353 | > 71 | 
48 | Cc1oc(-c2ccc(Cl)cc2)nc1CN1CCC(C(=O)NCCCN2C[C@H](C)C[C@H](C)C2)CC1 | > 635 | > 72 | 
49 | Cc1cccc(Cl)c1-c1nc(CN2CCC(C(=O)NCCCN3CCC(C(C)C)CC3)CC2)c(C)o1 |  | > 76 | 
50 | Cc1ccc(-c2nc(CN3CCC(C(=O)NCCCN4C[C@H](C)C[C@H](C)C4)CC3)c(C)o2)cc1 | 274 | > 69 | 
51 | Cc1ccccc1-c1nc(CN2CCC(C(=O)NCCN3C[C@H](C)C[C@H](C)C3)CC2)c(C)o1 | 712 | > 67 | 
52 | Cc1cc(-c2nc(CN3CCC(C(=O)NCCCN4CCC(C(C)C)CC4)CC3)co2)ccc1F | 276 | > 72 | 
53 | Cc1ccccc1-c1nc(CN2CCC(C(=O)NCCCN3CCCC(C)C3)CC2)c(C)o1 (racemic) |  | > 67 | 
54 | Cc1ccccc1-c1nc(CN2CCC(C(=O)NCCCN3CCCC(CC(C)C)C3)CC2)c(C)o1 (racemic) | 3 | 54.9 (≈ 111 µM) | 
55 | Cc1cccc(Cl)c1-c1nc(CN2CCC(C(=O)NCCCN3CCCC(C)C3)CC2)c(C)o1 (racemic) | 651 | 52.6 (≈ 108 µM) | 
